Test results from ChEMBL document CHEMBL1828577, “Design and synthesis of some new thiophene, thienopyrimidine and thienothiadiazine derivatives of antipyrine as potential antimicrobial agents” (2011).
In brackets after ≈: the same amount, converted by molar mass. Activity calls are given as the source filed them. No cut-off for these calls is given here.

Key:
Type in all cases: functional
[1] = tested on: Syncephalastrum racemosum; assay: Antifungal activity against Syncephalastrum racemosum RCMB 052003 at 10 mg/ml after 3 to 4 days by agar well diffusion method; settings: for zone of inhibition at 10000 µg/mL: read-out: DIZ
In short: (§1)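 Agar well diffusion on Sabouraud dextrose agar (glucose–peptone–agar 40:10:15). Culture grown in Sabouraud broth for 3-4 days to 10^5 CFU mL⁻¹; 0.1 mL spread per plate. Wells sealed at the bottom with 0.8% soft agar, then loaded with 100 µl sample at 10 mg mL⁻¹ in DMSO; DMSO control. Incubated at 30 °C for 3–4 days. Zone caliper-read three times; triplicate tests; mean ± SD.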

[2] = tested on: Aspergillus fumigatus; assay: Antifungal activity against Aspergillus fumigatus RCMB 002003 at 10 mg/ml after 3 to 4 days by agar well diffusion method; settings: for zone of inhibition at 10000 µg/mL: read-out: DIZ; in short: as §1
[3] = tested on: Geotrichum candidum; assay: Antifungal activity against Geotrichum candidum RCMB 052006 at 10 mg/ml after 3 to 4 days by agar well diffusion method; settings: for zone of inhibition at 10000 µg/mL: read-out: DIZ; in short: as §1
[4] = tested on: Candida albicans; assay: Antifungal activity against Candida albicans RCMB 052002 at 10 mg/ml after 3 to 4 days by agar well diffusion method; settings: for zone of inhibition at 10000 µg/mL: read-out: DIZ; in short: as §1
[5] = tested on: Staphylococcus aureus; assay: Antibacterial activity against Staphylococcus aureus RCMB 000106 at 10 mg/ml after 24 hrs by agar well diffusion method; settings: for zone of inhibition at 10000 µg/mL: RCMB 000106, 24 h, read-out: DIZ
In short: (§2)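 Agar well diffusion on nutrient agar (tryptone 1%, yeast extract 0.5%, NaCl 0.5%, agar 1%, pH 7.0). Plates spread with centrifuged pellets from a 24 h culture (about 10^4-10^6 CFU/ml). 100 µl of sample at 10 mg/mL in DMSO per 6 mm well, DMSO control. Incubated at 37 °C for 24 h. Inhibition zone diameter (mm) caliper-read three times; test run three times; mean ± SD.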

[6] = tested on: Bacillus subtilis; assay: Antibacterial activity against Bacillus subtilis RCMB 000107 at 10 mg/ml after 24 hrs by agar well diffusion method; settings: for zone of inhibition at 10000 µg/mL: RCMB 000107, 24 h, read-out: DIZ; in short: as §2
[7] = tested on: Pseudomonas aeruginosa; assay: Antibacterial activity against Pseudomonas aeruginosa RCMB 000102 at 10 mg/ml after 24 hrs by agar well diffusion method; settings: for zone of inhibition at 10000 µg/mL: RCMB 000102, 24 h, read-out: DIZ; in short: as §2
[8] = tested on: Escherichia coli; assay: Antibacterial activity against Escherichia coli RCMB 000103 at 10 mg/ml after 24 hrs by agar well diffusion method; settings: for zone of inhibition at 10000 µg/mL: RCMB 000103, 24 h, read-out: DIZ; in short: as §2
[9] = tested on: Staphylococcus aureus; assay: Antibacterial activity against Staphylococcus aureus RCMB 000106 at 30 mg/ml after 24 hrs by agar well diffusion method; settings: RCMB 000106, 24 h, read-out: DIZ
[10] = tested on: Bacillus subtilis; assay: Antibacterial activity against Bacillus subtilis RCMB 000107 at 30 mg/ml after 24 hrs by agar well diffusion method; settings: RCMB 000107, 24 h, read-out: DIZ
[11] = tested on: Aspergillus fumigatus; assay: Antifungal activity against Aspergillus fumigatus RCMB 002003 after 3 to 4 days by two fold serial dilution method
In short: (§3)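 MIC by agar plate method. Two-fold serial dilutions in Sabouraud dextrose broth, autoclaved at 121 °C for 25 min; DMSO control. Loop of culture diluted to 10⁵–10⁶ CFU mL⁻¹. Incubated at 30 °C for 3–4 days, then colonies counted. MIC taken as the lowest concentration fully inhibiting growth relative to control, ignoring a single colony or faint haze.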

[12] = tested on: Geotrichum candidum; assay: Antifungal activity against Geotrichum candidum RCMB 052006 after 3 to 4 days by two fold serial dilution method; in short: as §3
[13] = tested on: Candida albicans; assay: Antifungal activity against Candida albicans RCMB 052002 after 3 to 4 days by two fold serial dilution method; in short: as §3
[14] = tested on: Syncephalastrum racemosum; assay: Antifungal activity against Syncephalastrum racemosum RCMB 052003 after 3 to 4 days by two fold serial dilution method; in short: as §3
[15] = tested on: Staphylococcus aureus; assay: Antibacterial activity against Staphylococcus aureus RCMB 000106 after 24 hrs by two fold serial dilution method; settings: RCMB 000106, 24 h
In short: (§4)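 MIC by agar plate method. Two-fold serial dilutions in nutrient broth (beef extract 5 g, peptone 10 g per litre, pH 7.0), autoclaved at 121 °C for 25 min; DMSO control. Loop inoculum diluted to 10⁵–10⁶ CFU mL⁻¹. Incubated at 37 °C for 24 h, then colonies counted. MIC taken as the lowest concentration giving complete inhibition, ignoring a single colony or faint haze.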

[16] = tested on: Bacillus subtilis; assay: Antibacterial activity against Bacillus subtilis RCMB 000107 after 24 hrs by two fold serial dilution method; settings: RCMB 000107, 24 h; in short: as §4
[17] = tested on: Pseudomonas aeruginosa; assay: Antibacterial activity against Pseudomonas aeruginosa RCMB 000102 after 24 hrs by two fold serial dilution method; settings: RCMB 000102, 24 h; in short: as §4
[18] = tested on: Escherichia coli; assay: Antibacterial activity against Escherichia coli RCMB 000103 after 24 hrs by two fold serial dilution method; settings: RCMB 000103, 24 h; in short: as §4
[19] = tested on: Syncephalastrum racemosum; assay: Antifungal activity against Syncephalastrum racemosum RCMB 052003 at 30 mg/ml after 3 to 4 days by agar well diffusion method; settings: read-out: DIZ

Row | Structure (SMILES) | diameter of the inhibition zone (DIZ) [1] | zone of inhibition at 10000 µg/mL [2] [mm] | zone of inhibition at 10000 µg/mL [4] [mm] | zone of inhibition at 10000 µg/mL [5] [mm] | zone of inhibition at 10000 µg/mL [6] [mm] | diameter of the inhibition zone (DIZ) [7] | diameter of the inhibition zone (DIZ) [8] | zone of inhibition at 10000 µg/mL [1] [mm] | zone of inhibition at 10000 µg/mL [3] [mm] | zone of inhibition at 10000 µg/mL [8] [mm] | other results
1 | Cc1c(NC(=O)/C=C/c2cccs2)c(=O)n(-c2ccccc2)n1C | inactive | 14.2 | 13.4 | 11 | 11.2 | inactive | inactive |  |  |  | diameter of the inhibition zone (DIZ) [3]: inactive
2 | Cc1c(Nc2csc3ncnc(N)c23)c(=O)n(-c2ccccc2)n1C |  | 12.5 | 11 | 13.9 | 15.2 | inactive |  | 13.4 | 12.8 | 10.4 | 
3 | Cc1c(Nc2csc(N)c2C(N)=O)c(=O)n(-c2ccccc2)n1C | inactive |  |  |  |  | inactive | inactive |  |  |  | diameter of the inhibition zone (DIZ) [2]: inactive; diameter of the inhibition zone (DIZ) [3]: inactive; diameter of the inhibition zone (DIZ) [4]: inactive; diameter of the inhibition zone (DIZ) [5]: inactive; diameter of the inhibition zone (DIZ) [6]: inactive
4 | CCOC(=O)C(=O)CC(=O)Nc1c(C)n(C)n(-c2ccccc2)c1=O | inactive | 11.1 | 10.6 | 16.3 | 16.2 | inactive | inactive |  | 13.4 |  | 
5 | CC1(C)S[C@@H]2[C@H](NC(=O)Cc3ccccc3)C(=O)N2[C@H]1C(=O)O [PENICILLIN G] |  |  |  |  |  |  |  |  |  |  | zone of inhibition at 30000 µg/mL [9]: 29.4 mm; zone of inhibition at 30000 µg/mL [10]: 32.5 mm
6 | CC(=O)Nc1c(C)n(C)n(-c2ccccc2)c1=O | inactive | 14.3 | 12.2 | 15.9 | 13.2 | inactive |  |  | 13.4 | 11.4 | 
7 | Cc1c(Nc2csc(NC(=O)CCl)c2C#N)c(=O)n(-c2ccccc2)n1C |  | 20.1 | 15.4 | 19.4 | 24.1 |  |  | 11.2 | 18.3 | 16.2 | zone of inhibition at 10000 µg/mL [7]: 18.9 mm; MIC [11]: 39 µg/mL (≈ 97 µM); MIC [12]: 78 µg/mL (≈ 194 µM); MIC [13]: 156 µg/mL (≈ 388 µM); MIC [14]: 313 µg/mL (≈ 779 µM); MIC [15]: 39 µg/mL (≈ 97 µM); MIC [16]: 19 µg/mL (≈ 47.3 µM); MIC [17]: 39 µg/mL (≈ 97 µM); MIC [18]: 78 µg/mL (≈ 194 µM)
8 | Clc1ccccc1C(c1ccccc1)(c1ccccc1)n1ccnc1 [CLOTRIMAZOLE] |  |  |  |  |  |  |  |  |  |  | zone of inhibition at 30000 µg/mL [19]: 20 mm
9 | CCOC(=O)c1c(Nc2c(C)n(C)n(-c3ccccc3)c2=O)csc1N |  | 22.1 | 16.4 | 20.2 | 25.3 |  |  | 18.2 | 22 | 23.8 | zone of inhibition at 10000 µg/mL [7]: 20.8 mm; MIC [11]: 19 µg/mL (≈ 51 µM); MIC [12]: 39 µg/mL (≈ 105 µM); MIC [13]: 78 µg/mL (≈ 209 µM); MIC [14]: 39 µg/mL (≈ 105 µM); MIC [15]: 39 µg/mL (≈ 105 µM); MIC [16]: 19 µg/mL (≈ 51 µM); MIC [17]: 39 µg/mL (≈ 105 µM); MIC [18]: 19 µg/mL (≈ 51 µM)
10 | Cc1c(NC(=O)CC(=O)C(=O)NN)c(=O)n(-c2ccccc2)n1C |  | 11.2 |  | 17.2 | 14.4 | inactive | inactive | 13.4 | 13.4 |  | diameter of the inhibition zone (DIZ) [4]: inactive
11 | Cc1c(Nc2csc(N)c2C#N)c(=O)n(-c2ccccc2)n1C |  | 24.3 | 17.2 | 23.9 | 27.2 |  |  | 18.9 | 22.4 | 24.4 | zone of inhibition at 10000 µg/mL [7]: 22.8 mm; MIC [11]: 19 µg/mL (≈ 58.4 µM); MIC [12]: 19 µg/mL (≈ 58.4 µM); MIC [13]: 39 µg/mL (≈ 120 µM); MIC [14]: 39 µg/mL (≈ 120 µM); MIC [15]: 19 µg/mL (≈ 58.4 µM); MIC [16]: 9.5 µg/mL (≈ 29.2 µM); MIC [17]: 39 µg/mL (≈ 120 µM); MIC [18]: 19 µg/mL (≈ 58.4 µM)
12 | CCC(C)n1ncn(-c2ccc(N3CCN(c4ccc(OCC5COC(Cn6cncn6)(c6ccc(Cl)cc6Cl)O5)cc4)CC3)cc2)c1=O (centres undefined) [ITRACONAZOLE] |  |  |  |  |  |  |  |  |  |  | zone of inhibition at 30000 µg/mL [19]: 22 mm
13 | Cc1c(Nc2csc3ncn(N)c(=N)c23)c(=O)n(-c2ccccc2)n1C | inactive |  |  |  |  | inactive | inactive |  |  |  | diameter of the inhibition zone (DIZ) [2]: inactive; diameter of the inhibition zone (DIZ) [3]: inactive; diameter of the inhibition zone (DIZ) [4]: inactive; diameter of the inhibition zone (DIZ) [5]: inactive; diameter of the inhibition zone (DIZ) [6]: inactive
14 | CCO/C=N\c1scc(Nc2c(C)n(C)n(-c3ccccc3)c2=O)c1C#N |  | 19.2 | 14.2 | 18.4 | 19.2 |  |  | 8.5 | 17.4 | 13.8 | zone of inhibition at 10000 µg/mL [7]: 16.2 mm; MIC [11]: 78 µg/mL (≈ 204 µM); MIC [12]: 78 µg/mL (≈ 204 µM); MIC [13]: 156 µg/mL (≈ 409 µM); MIC [14]: 625 µg/mL (≈ 1640 µM); MIC [15]: 78 µg/mL (≈ 204 µM); MIC [16]: 39 µg/mL (≈ 102 µM); MIC [17]: 78 µg/mL (≈ 204 µM); MIC [18]: 156 µg/mL (≈ 409 µM)
15 | Cc1c(Nc2csc3c2C(=O)N[S+]([O-])N3)c(=O)n(-c2ccccc2)n1C (centres undefined) |  | 15.1 | 13.4 | 18.3 | 19.2 | inactive | inactive | 10.6 | 14.4 |  | 
16 | CN[C@@H]1[C@H](O[C@H]2[C@H](O[C@H]3[C@H](O)[C@@H](O)[C@H](N=C(N)N)[C@@H](O)[C@@H]3N=C(N)N)O[C@@H](C)[C@]2(O)C=O)O[C@@H](CO)[C@H](O)[C@H]1O [STREPTOMYCIN] |  |  |  |  |  |  |  |  |  |  | zone of inhibition at 30000 µg/mL [9]: 25 mm; zone of inhibition at 30000 µg/mL [10]: 29 mm
